Test results reported in ChEMBL document CHEMBL3856229, “Hybrid Antibiotic Overcomes Resistance in P. aeruginosa by Enhancing Outer Membrane Penetration and Reducing Efflux” (J Med Chem, 2016).
pIC50: −log10 of the molar value. Converted amounts (≈) assume the structure as drawn.

Key:
Enterococcus faecalis = assay: Antibacterial activity against Enterococcus faecalis ATCC 29212 after 24 hrs by microtitre broth dilution method; assay type: functional; conditions: ATCC 29212, 24 h
Escherichia coli [1] = assay: Antibacterial activity against gentamicin/tobramycin/ciprofloxacin-resistant Escherichia coli isolate CANWARD-2011 97615 harboring AAC3-2A after 24 hrs by microtitre broth dilution method; assay type: functional; conditions: isolate CANWARD-2011 97615, 24 h
Pseudomonas aeruginosa [2] = assay: Antibacterial activity against multidrug-resistant/tobramycin-susceptible Pseudomonas aeruginosa isolate 85322; assay type: functional
Escherichia coli [3] = assay: Antibacterial activity against Escherichia coli ATCC 25922 after 24 hrs by microtitre broth dilution method; assay type: functional; conditions: ATCC 25922, 24 h
Escherichia coli [4] = assay: Antibacterial activity against gentamicin-resistant Escherichia coli isolate CAN-ICU 61714 after 24 hrs by microtitre broth dilution method; assay type: functional; conditions: isolate CAN-ICU 61714, 24 h
Pseudomonas aeruginosa [5] = assay: Antibacterial activity against multidrug-resistant/tobramycin-susceptible Pseudomonas aeruginosa isolate 86079; assay type: functional
Klebsiella pneumoniae = assay: Antibacterial activity against Klebsiella pneumoniae ATCC 13883 after 24 hrs by microtitre broth dilution method; assay type: functional; conditions: ATCC 13883, 24 h
Pseudomonas aeruginosa [6] = assay: Antibacterial activity against multidrug/extremely drug-resistant/colistin-susceptible Pseudomonas aeruginosa isolate 259-96918; assay type: functional
Pseudomonas aeruginosa [7] = assay: Antibacterial activity against gentamicin-resistant Pseudomonas aeruginosa isolate CAN-ICU 62308 after 24 hrs by microtitre broth dilution method; assay type: functional; conditions: isolate CAN-ICU 62308, 24 h
Pseudomonas aeruginosa [8] = assay: Antibacterial activity against pandrug-resistant Pseudomonas aeruginosa isolate 91433; assay type: functional
Escherichia coli [9] = assay: Antibacterial activity against amikacin-resistant Escherichia coli isolate CAN-ICU 63074 after 24 hrs by microtitre broth dilution method; assay type: functional; conditions: isolate CAN-ICU 63074, 24 h
Pseudomonas aeruginosa [10] = assay: Antibacterial activity against multidrug-resistant/tobramycin-susceptible Pseudomonas aeruginosa isolate 84745; assay type: functional
Pseudomonas aeruginosa [11] = assay: Antimicrobial activity against Pseudomonas aeruginosa PAO200; assay type: functional
In short: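 MIC (µg/mL) determined in PAO200, a PAO1-derived MexAB-OprM deletion strain used to assess efflux effects.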

Pseudomonas aeruginosa [12] = assay: Antibacterial activity against extremely drug-resistant Pseudomonas aeruginosa isolate 104354 infected in Galleria mellonella assessed as larvae survival at 75 mg/kg administered as single dose measured after 96 hrs; assay type: functional; conditions: isolate 104354, 96 h
In short: (§1)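 Galleria mellonella larvae were infected with 10^6 CFU of XDR P. aeruginosa #104354, resistant to all antipseudomonal classes except colistin. A single injected drug dose was given 2 h post-infection: 50 mg/kg with survival read at 24 h, or 75 mg/kg with survival read at 96 h. Controls were infected untreated larvae and PBS-injected larvae. Two independent experiments of 15 larvae each (n = 30).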

[13] = test system: Staphylococcus epidermidis; assay: Antibacterial activity against methicillin-susceptible Staphylococcus epidermidis isolate CANWARD-2008 81388 after 24 hrs by microtitre broth dilution method; assay type: functional; conditions: isolate CANWARD-2008 81388, 24 h
Pseudomonas aeruginosa [14] = assay: Antibacterial activity against pandrug-resistant Pseudomonas aeruginosa isolate 101243; assay type: functional
Pseudomonas aeruginosa [15] = assay: Antibacterial activity against multidrug-resistant/tobramycin-susceptible Pseudomonas aeruginosa isolate 86052; assay type: functional
Pseudomonas aeruginosa [16] = assay: Antibacterial activity against multidrug-resistant/tobramycin-susceptible Pseudomonas aeruginosa isolate 108590; assay type: functional
Acinetobacter baumannii = assay: Antibacterial activity against Acinetobacter baumannii isolate CAN-ICU 63169 after 24 hrs by microtitre broth dilution method; assay type: functional; conditions: isolate CAN-ICU 63169, 24 h
Enterococcus faecium = assay: Antibacterial activity against Enterococcus faecium ATCC 27270 after 24 hrs by microtitre broth dilution method; assay type: functional; conditions: ATCC 27270, 24 h
Streptococcus pneumoniae = assay: Antibacterial activity against Streptococcus pneumoniae ATCC 49619 after 24 hrs by microtitre broth dilution method; assay type: functional; conditions: ATCC 49619, 24 h
[17] = Inhibition of Pseudomonas aeruginosa DNA gyrase A assessed as inhibition of DNA supercoiling using PBR322 DNA as substrate after 30 mins by SYBR Gold staining based agarose gel electrophoresis
Pseudomonas aeruginosa [18] = assay: Antibacterial activity against multidrug/extremely drug-resistant/colistin-susceptible Pseudomonas aeruginosa isolate 101885; assay type: functional
Pseudomonas aeruginosa [19] = assay: Antibacterial activity against multidrug/extremely drug-resistant/colistin-susceptible Pseudomonas aeruginosa isolate 262-101856; assay type: functional
Pseudomonas aeruginosa [20] = assay: Antibacterial activity against multidrug/extremely drug-resistant/colistin-susceptible Pseudomonas aeruginosa isolate 260-97103; assay type: functional
[21] = test system: Stenotrophomonas maltophilia; assay: Antibacterial activity against Stenotrophomonas maltophilia isolate CAN-ICU 62584 after 24 hrs by microtitre broth dilution method; assay type: functional; conditions: isolate CAN-ICU 62584, 24 h
Pseudomonas aeruginosa [22] = assay: Antibacterial activity against multidrug/extremely drug-resistant/colistin-susceptible Pseudomonas aeruginosa isolate 100036; assay type: functional
Staphylococcus aureus [23] = assay: Antibacterial activity against Staphylococcus aureus ATCC 29213 after 24 hrs by microtitre broth dilution method; assay type: functional; conditions: ATCC 29213, 24 h
Pseudomonas aeruginosa [24] = assay: Antimicrobial activity against Pseudomonas aeruginosa PAO750; assay type: functional
In short: (§2)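 MICs were measured in PAO1 and in PAO750. PAO750 is a PAO1 derivative lacking the MexAB-OprM, MexCD-OprJ, MexEF-OprN, MexJK and MexXY efflux pumps and the outer membrane protein OpmH.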

Pseudomonas aeruginosa [25] = assay: Antibacterial activity against multidrug/extremely drug-resistant/colistin-susceptible Pseudomonas aeruginosa isolate 264-104354; assay type: functional
Pseudomonas aeruginosa [26] = assay: Antibacterial activity against multidrug-resistant/tobramycin-susceptible Pseudomonas aeruginosa isolate 86053; assay type: functional
Pseudomonas aeruginosa [27] = assay: Antibacterial activity against Pseudomonas aeruginosa PAO1; assay type: functional
Pseudomonas aeruginosa [28] = assay: Antibacterial activity against Pseudomonas aeruginosa ATCC 27853 after 24 hrs by microtitre broth dilution method; assay type: functional; conditions: ATCC 27853, 24 h
Pseudomonas aeruginosa [29] = assay: Ratio of MIC for Pseudomonas aeruginosa PAO1 after 25 serial passages to MIC for Pseudomonas aeruginosa PAO1 prior to 25 serial passages; assay type: functional
In short: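 P. aeruginosa PAO1 exposed to sub-inhibitory (0.5 x MIC) drug over successive subcultures as a resistance-selection procedure. MIC compared after versus before passaging.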

Pseudomonas aeruginosa [30] = assay: Antibacterial activity against multidrug-resistant/tobramycin-susceptible Pseudomonas aeruginosa isolate 92014; assay type: functional
Pseudomonas aeruginosa [31] = assay: Antibacterial activity against multidrug-resistant/tobramycin-susceptible Pseudomonas aeruginosa isolate 80621; assay type: functional
Staphylococcus aureus [32] = assay: Antibacterial activity against methicillin-resistant Staphylococcus aureus ATCC 33592 after 24 hrs by microtitre broth dilution method; assay type: functional; conditions: ATCC 33592, 24 h
Pseudomonas aeruginosa [33] = assay: Antibacterial activity against extremely drug-resistant Pseudomonas aeruginosa isolate 104354 infected in Galleria mellonella assessed as larvae survival at 50 mg/kg administered as single dose measured after 24 hrs (reference value: 27 %); assay type: functional; conditions: isolate 104354, 24 h; in short: as §1
Pseudomonas aeruginosa [34] = assay: Antibacterial activity against multidrug-resistant/tobramycin-susceptible Pseudomonas aeruginosa isolate 83182; assay type: functional
Pseudomonas aeruginosa [35] = assay: Antibacterial activity against multidrug-resistant/tobramycin-susceptible Pseudomonas aeruginosa isolate 86141; assay type: functional
Pseudomonas aeruginosa [36] = assay: Antibacterial activity against multidrug-resistant/tobramycin-susceptible Pseudomonas aeruginosa isolate 79199; assay type: functional
[37] = Selectivity ratio of MIC for Pseudomonas aeruginosa PAO1 to MIC for Pseudomonas aeruginosa PAO750; assay type: functional; in short: as §2
Pseudomonas aeruginosa [38] = assay: Antibacterial activity against multidrug-resistant/tobramycin-susceptible Pseudomonas aeruginosa isolate 86067; assay type: functional
[39] = test system: Staphylococcus epidermidis; assay: Antibacterial activity against methicillin-resistant Staphylococcus epidermidis isolate CAN-ICU 61589 after 24 hrs by microtitre broth dilution method; assay type: functional; conditions: isolate CAN-ICU 61589, 24 h
Pseudomonas aeruginosa [40] = assay: Antibacterial activity against gentamicin/tobramycin-resistant Pseudomonas aeruginosa isolate CANWARD-2011 96846 after 24 hrs by microtitre broth dilution method; assay type: functional; conditions: isolate CANWARD-2011 96846, 24 h

`COc1c(N2C[C@@H]3CCCN[C@@H]3C2)c(F)cc2c(=O)c(C(=O)O)cn(C3CC3)c12` [MOXIFLOXACIN] showed an MIC (Enterococcus faecalis) of no more than 0.25 µg/mL, an MIC (Escherichia coli [1]) of 32 µg/mL (≈ 79.7 µM) and an MIC (Pseudomonas aeruginosa [2]) of 8 µg/mL (≈ 19.9 µM). It also gave an MIC (Escherichia coli [3]) of no more than 0.25 µg/mL, an MIC (Escherichia coli [4]) of 0.5 µg/mL (≈ 1.25 µM) and an MIC (Pseudomonas aeruginosa [5]) greater than 16 µg/mL. It also gave an MIC (Klebsiella pneumoniae) of no more than 0.25 µg/mL, an MIC (Pseudomonas aeruginosa [6]) of 512 µg/mL (≈ 1280 µM) and an MIC (Pseudomonas aeruginosa [7]) of 16 µg/mL (≈ 39.9 µM). For the same compound, the MIC (Pseudomonas aeruginosa [8]) was 8 to 16 µg/mL (≈ 19.9 to 39.9 µM), the MIC (Escherichia coli [9]) was 1 µg/mL (≈ 2.49 µM) and the MIC (Pseudomonas aeruginosa [10]) was 16 µg/mL (≈ 39.9 µM). For the same compound, the MIC (Pseudomonas aeruginosa [11]) was 0.25 µg/mL (≈ 0.623 µM), the survival at 75 mg/kg (Pseudomonas aeruginosa [12]) was 7% and the MIC [13] was no more than 0.25 µg/mL. The MIC (Pseudomonas aeruginosa [14]) was 8 µg/mL (≈ 19.9 µM), the MIC (Pseudomonas aeruginosa [15]) was greater than 16 µg/mL and the MIC (Pseudomonas aeruginosa [16]) was 16 µg/mL (≈ 39.9 µM). For the same compound, the MIC (Acinetobacter baumannii) was 1 µg/mL (≈ 2.49 µM), the MIC (Enterococcus faecium) was 2 µg/mL (≈ 4.98 µM) and the MIC (Streptococcus pneumoniae) was no more than 0.25 µg/mL. It also gave a pIC50 [17] of 5.59, an MIC (Pseudomonas aeruginosa [18]) of 128 µg/mL (≈ 319 µM) and an MIC (Pseudomonas aeruginosa [19]) of 64 to 128 µg/mL (≈ 159 to 319 µM). It also gave an MIC (Pseudomonas aeruginosa [20]) of 32 to 64 µg/mL (≈ 79.7 to 159 µM), an MIC [21] of 4 µg/mL (≈ 9.96 µM) and an MIC (Pseudomonas aeruginosa [22]) of 128 µg/mL (≈ 319 µM). For the same compound, the MIC (Staphylococcus aureus [23]) was no more than 0.25 µg/mL, the MIC (Pseudomonas aeruginosa [24]) was 0.0078 µg/mL (≈ 0.0194 µM) and the MIC (Pseudomonas aeruginosa [25]) was 32 to 64 µg/mL (≈ 79.7 to 159 µM). For the same compound, the MIC (Pseudomonas aeruginosa [26]) was 16 µg/mL (≈ 39.9 µM), the MIC (Pseudomonas aeruginosa [27]) was 1 µg/mL (≈ 2.49 µM) and the MIC (Pseudomonas aeruginosa [28]) was 4 µg/mL (≈ 9.96 µM). For the same compound, the Ratio (Pseudomonas aeruginosa [29]) was 16, the MIC (Pseudomonas aeruginosa [30]) was 16 µg/mL (≈ 39.9 µM) and the MIC (Pseudomonas aeruginosa [31]) was 8 µg/mL (≈ 19.9 µM). The MIC (Staphylococcus aureus [32]) was no more than 0.25 µg/mL, the survival at 50 mg/kg (Pseudomonas aeruginosa [33]) was 27% and the MIC (Pseudomonas aeruginosa [34]) was 16 µg/mL (≈ 39.9 µM). The MIC (Pseudomonas aeruginosa [35]) was greater than 16 µg/mL, the MIC (Pseudomonas aeruginosa [36]) was greater than 16 µg/mL and the Selectivity ratio [37] was 128. For the same compound, the MIC (Pseudomonas aeruginosa [38]) was 16 µg/mL (≈ 39.9 µM), the MIC [39] was 64 µg/mL (≈ 159 µM) and the MIC (Pseudomonas aeruginosa [40]) was 16 µg/mL (≈ 39.9 µM).
